For orientation: IC50 means the concentration that inhibits the measured activity by half.

The subject of one data set is Influenza A virus. Nature of the data set: Antiviral activity against influenza A virus A/Puerto Rico/8/34 (H1N1) infected in dog MDCK cells assessed as inhibition of viral cytopathic effect incubated for 48 hrs by crystal violet staining based plaque assay. The format is functional, organism-based. The essentials: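 MDCK cells were grown in MEM with 10% FBS at 37 °C and 5% CO2. Compound was premixed with A/PR/8/34 (H1N1) containing 50–200 pfu for 30 min at room temperature. The mixture was adsorbed onto an MDCK monolayer for 30 min at 37 °C, washed, and incubated 2 days. Plaques were counted after crystal violet staining, and IC50 was taken from a logit–log plot.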
In general terms: Protection from cytopathic effect is a common read-out in antiviral testing.

The next data set concerns Vero C1008. Nature of the data set: Cytotoxicity against African green monkey VeroE6T cells assessed as reduction in cell viability after 2 to 3 days by MTT assay. Type of data set: toxicity, cell-based. The following applies: chlorocebus sabaeus, time 2-3 day. A general note: Formazan colour is commonly taken as a measure of viable cells.
The nature of data set [1]: Cytotoxicity against human 293TA cells assessed as reduction in cell viability after 2 to 3 days by MTT assay. The format is toxicity, cell-based. The following applies: time 2-3 day.
The test system of data set [2] is SARS-CoV-2. The data set is described as follows: Antiviral activity against SARS-CoV-2 infected in human 293TA cells assessed as reduction in cytopathic effect after 2 to 3 days by MTT assay. The following applies: Severe acute respiratory syndrome coronavirus 2, 293TA. The format is functional, organism-based.
Data set [3] relates to SARS-CoV-2. The data set is described as follows: Antiviral activity against SARS-CoV-2 infected in African green monkey VeroE6T cells assessed as reduction in cytopathic effect after 2 to 3 days by MTT assay. Type of data set: functional, organism-based, Vero E6. The following applies: Severe acute respiratory syndrome coronavirus 2, Vero C1008.

`CCCCCC/[N+]([O-])=N/[C@H](C)[C@H](C)O`: the IC50 is 25.7 µM in the data set on Influenza A virus and 19.7 µM with SARS-CoV-2 [2]. Moreover, the Activity result (in the data set on Vero C1008; in data set [1]) was “Non-Toxic” each time.

With `CCCC/C=C/[N+]([O-])=N/[C@H](C)[C@H](C)O`, the IC50 in the data set with Influenza A virus came out at 63.2 µM; in the data set on SARS-CoV-2 [2] it was 9.7 µM; in the data set on SARS-CoV-2 [3], 16.4 µM. The Activity entry (with Vero C1008; in data set [1]) was “Non-Toxic” in each case.

`CCC(CC)COC(=O)[C@H](C)N[P@](=O)(OC[C@H]1O[C@@](C#N)(c2ccc3c(N)ncnn23)[C@H](O)[C@@H]1O)Oc1ccccc1` [REMDESIVIR]: the half-maximal inhibitory concentration (IC50) with SARS-CoV-2 [3] amounted to 0.9 µM.

The record behind these values is ChEMBL document CHEMBL5113539, “Dihydromaniwamycin E, a Heat-Shock Metabolite from Thermotolerant Streptomyces sp. JA74, Exhibiting Antiviral Activity against Influenza and SARS-CoV-2 Viruses” (J Nat Prod, 2022).
